71 molecules from ChEMBL document CHEMBL4513216, “Probing the Open Global Health Chemical Diversity Library for Multistage-Active Starting Points for Next-Generation Antimalarials” (ACS Infect Dis, 2020) can be followed below.

The nature of this series: Toxicity liver stage against HepG2, at 10uM. Further details: test concentration 10 uM, cell line HepG2-A16-CD81EGFP. Type of series: cell-based. To be noted: human, HepG2-A16-CD81EGFP cells; read-out: INHIBITION
The essentials:
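Uninfected HepG2-A16-CD81EGFP cells, 3 × 10^3 per well, 1536-well, plated on prespotted compound at 10 μM final, parasite-free screening media added to match infected plates; puromycin 10 μM positive, DMSO 0.5% negative; run in parallel with 48 h PbLuc assay at 37 °C, 5% CO2; viability by CellTiter-Glo luminescence, normalized to controls.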
Turning to `Cc1ncsc1C(=O)N1CCc2nnc(C3CCCCN3C)n2CC1` (stereo unspecified), the cytotoxicity at 10 µM is 3.3%.
For `N#Cc1c(C2CC2)cc(-c2ccc(F)c(F)c2)nc1N` the value was -5.73%; for `Cc1ccc(C(=O)N2C[C@@H](OCc3cccnc3)[C@H]3OCCC[C@@H]32)o1`, -2.52%.
As for `CN1CCOCC2(CCCN(C(=O)c3ccccc3F)C2)C1` (stereo unspecified), the cytotoxicity at 10 µM was -91.4%.
For `Cc1cnc(N2CCC3(CC(=O)N(Cc4csc(C)n4)C3)C2)nc1` (stereo unspecified), the cytotoxicity at 10 µM is -0.211%.
With `CN(C)CC(=O)N1CCC2(CC(=O)N(c3cccc(C#N)c3)C2)C1` (stereo unspecified) the figure was 3.37%.
With `CC(C)C1SCC(=O)Nc2c1cnn2-c1ccc(Cl)cc1` (stereo unspecified) the figure was 47%; with `COc1c(C2CCCN2CC(=O)N(C)c2nccs2)c(C)nn1C` (stereo unspecified), 3.37%; with `N#CC1(C(=O)N2CCCN(c3nccs3)CC2)CCCCC1`, -5.83%.
With `COc1c(C)cnc(CN(C)C(=O)c2ccccc2F)c1C` the figure was -9.11%; with `CN(C)Cc1ccnc(C2CN(CCCc3ccccc3)CCO2)n1` (stereo unspecified), -6.36%.
In the case of `COc1ccccc1C1(CNc2cn[nH]c(=O)c2Cl)CC1`, the cytotoxicity at 10 µM was found to be 54.8%.
For `Cc1ccoc1C(=O)NCC(Cc1ccc(F)cc1)C(N)=O` (stereo unspecified) the value was -0.77%; for `CN(Cc1cncnc1)[C@H]1CN(CC2CC2)[C@@H]2CCCO[C@@H]21`, -9.87%.
With `O=C(CS(=O)(=O)Cc1ccccc1)NCc1ccccc1F` the figure was -17.6%.
For `O=C(NC1CC1)[C@H]1CC[C@@H]2[C@@H](CCN2Cc2ccsc2)O1` the value was 1.42%; for `Cc1cc(C(=O)N2CCCC2)ccc1NCCO`, -3.87%.
`CCC(C)(C)NC(=O)COC(=O)c1cc(C)ccc1NC(=O)N(C)C`: the cytotoxicity at 10 µM was 1.12%.
For the molecule `Cc1csc(CN(C)C(=O)C2CCC(=O)N(CCN(C)C)C2)n1` (stereo unspecified), the cytotoxicity at 10 µM stood at 15.6%.
For `Cc1nc(CN2CCC3(CCN(Cc4nccn4C)CC3)C2=O)cs1` the value was -1.43%; for `CNc1nccc(C2CCCCN2Cc2cnn3cccnc23)n1` (stereo unspecified), 0.247%; for `CCCC(O)CN1CCC(=O)N(Cc2ccccc2)Cc2ccccc21` (stereo unspecified), 5.24%.
With `Cc1nc(Nc2ncccn2)cc(C2CCN(CC(C)C)C2)n1` (stereo unspecified) the figure was -16.1%; with `Cc1nnsc1CN1CCCC1c1nc(-c2ccccc2)no1` (stereo unspecified), -45.8%.
For `CS(=O)(=O)CCn1ccc(NCc2ccc(C#N)cc2)n1` the value was 6.56%.
Take `COCC1CN(C(=O)CS(C)(=O)=O)Cc2ncn(CC3CC3)c21` (stereo unspecified): the cytotoxicity at 10 µM turned out to be 5.29%.
With `O=C1CCCN1CCN1CC[C@@]2(O)CCN(c3ncccn3)C[C@H]2C1` the figure was -2.61%; with `COCCN1CCC2(CC1)CN(C(=O)N(C)C)c1ccc(C)cc12`, 7.74%.
For `Cc1ccc(CN2CC[C@H]3C(=O)N(Cc4cccnc4)CCO[C@H]3C2)o1` the value was -88.7%.
As to `Cn1cc(CN2CCOC3(CCCN(C(=O)c4ccco4)C3)C2)cn1` (stereo unspecified), the cytotoxicity at 10 µM was -23.9%.
For `Cc1nc[nH]c1CN1CCN(C(=O)CCC(F)(F)F)[C@H]2CS(=O)(=O)C[C@H]21` the value was -12.3%; for `COC(=O)COn1c(SC(C)C)nc2ccccc2c1=O`, -6.17%; for `COc1ncccc1NC(=O)NC1CCOc2ccccc21` (stereo unspecified), -7.62%.
With `CCC(CC)(CNC(=O)NC1CCCC1(C)C)S(C)(=O)=O` (stereo unspecified) the figure was 9.18%; with `O=C(c1cnccn1)N1CCCC(Cc2ccccn2)C1` (stereo unspecified), 6.95%.
For `COc1cccc2c1OCC(NCCCOc1cccnc1)C2` (stereo unspecified) the value was 1.52%; for `COCC(C)(NC(=O)c1cc(Cl)c(-n2cccc2)cc1OC)C(N)=O` (stereo unspecified), -4.15%; for `COc1coc(C(=O)Nc2nc(-c3ccccn3)cs2)cc1=O`, 7.31%.
In the case of `O=C(Cc1ccon1)N1CCc2cc(Br)sc2C1`, the cytotoxicity at 10 µM was found to be 1.69%.
With `CC(=O)Nc1c(C)noc1C=Cc1ccc(S(=O)(=O)N2CCCC2)cc1` the figure was 0.931%; with `Cc1ncc(CC(=O)N2CCC3(CCC(=O)N(C4CC4)C3)CC2)c(=O)[nH]1`, -45.1%.
For `O=S(=O)(NC1CCC2(CC1)OCCO2)c1ccccc1Br` the value was -9.01%.
With `c1cc(CNCc2ccnc(N3CCCC3)c2)c2c(c1)OCCO2` the figure was 3.64%; with `O=C(NCCc1coc(-c2ccccc2)n1)NC1CC1`, -18.5%; with `CN(C)CCn1ccnc1C1CCN(C(=O)CCC(F)(F)F)CC1`, -0.734%.
With `COc1ccc(CNC(=O)NC(C)(C(=O)O)c2ccco2)cc1F` (stereo unspecified), the cytotoxicity at 10 µM was found to be 0.808%.
With `CC(C)(C)OC(=O)NCC1CCCCN1Cc1ccccn1` (stereo unspecified), the cytotoxicity at 10 µM was -3.59%.
With `CN(C)CC(=O)N1CCC2(CC1)CN(Cc1cccnc1)C(=O)CO2` the figure was -8.99%; with `COC(=O)c1cc(NC2CCN(CC(F)(F)F)C2=O)ccc1C` (stereo unspecified), -0.812%; with `CC1CCN(C(=O)CSCc2nc(C3CC3)no2)CC1`, 1.26%.
For `CCC[C@H]1CN(Cc2cc(C#N)n(C)c2C)C[C@@H]1NS(=O)(=O)CC` the value was -153%.
On to `Cc1nc2c(c(N(C)C)n1)CCN(C(=O)c1ccc(N)nc1)C2`, for which the cytotoxicity at 10 µM was -8.26%.
For `CC(OCC(F)(F)F)C(=O)N1CCOCC1` (stereo unspecified) the value was -11.9%.
With `Cc1cccc(-c2ccc(C(=O)NCCN(C)C3CC3)c(=O)[nH]2)c1` the figure was -6.81%; with `Cc1nnc(NCc2ccc(F)cc2)o1`, 0.217%; with `CCc1ccc(CNc2cc(-c3ccoc3C)nn2CCO)o1`, 0.485%.
For `CO[C@@H]1CC[C@@H](N(C)C(=O)COc2ccc(F)cc2)[C@H]1O` the value was 8.47%.
As to `O=C1[C@H]2CN(c3cnccn3)C[C@H]2CN1CC1CC1`, the cytotoxicity at 10 µM was -108%.
For `CCN1CCCn2c(nc(CNC(=O)c3ccsc3)cc2=O)C1` the value was 1.16%; for `Cc1ccsc1C(=O)N1Cc2ncn(C)c2C(COCC2CC2)C1` (stereo unspecified), 6.76%.
For `Cc1c(C(C)NC2CSCCSC2)cnn1-c1ccc(F)cc1F` (stereo unspecified) the value was -11.1%; for `CCc1ncc(C(=O)NC(C)(C)C(=O)OC)s1`, 5.01%.
With `Cc1cc(N2CCC(O)CC2)nc(C2CCCN2C)n1` (stereo unspecified) the figure was -1.89%; with `O=C(c1ccc(-c2ccsc2)nc1)N1CCCN(C2CCCCC2)CC1`, 6.67%; with `O=C1Nc2ccccc2CC12CCCN2Cc1cccnc1` (stereo unspecified), 7.27%.
Take `CC1CCC2(CC1)Nc1ccccc1CO2` (stereo unspecified): the cytotoxicity at 10 µM was found to be 4.81%.
For `COc1ccc(-c2cc(C(=O)N3N=C(C)CC3(O)C(F)(F)F)[nH]n2)cc1` (stereo unspecified) the value was 1.36%.
In the case of `O=S(=O)(NCC1(O)CCOCC1)c1c(F)cccc1F`, the cytotoxicity at 10 µM was -4.97%.
For `CC(Cn1cccn1)NC(=O)Nc1cccnc1` (stereo unspecified) the value was -2.9%; for `CCCc1nnc(NC2CCN(CCO)CC2)o1`, 8.35%.
With `Cc1nc(CN2C[C@@H](NC(=O)C3CCC3)[C@H]3COC[C@H]32)cs1` the figure was 7.58%.
